Assay results taken from ChEMBL document CHEMBL1124611, “Synthesis and antitubercular activity of N-(2-naphthyl)glycine hydrazide analogues” (J Med Chem, 1989).

Tests used:
Type in all cases: functional, organism-based
[1] = tested on: Mycobacterium tuberculosis; assay: Ability to inhibit 100%growth against Mycobacterium tuberculosis H37Rv in Youman's medium
In short: (§1)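 M. tuberculosis H37Rv was kept on Petrik's solid medium. A 3-mm loopful of a 14-day culture grown in Youman's medium was floated on 5.0 mL of Youman's (nonprotein) medium holding a range of compound concentrations diluted from stocks. Controls held medium or ethylene glycol. Tubes were sealed with paraffin and held at 37 °C. Growth was compared with controls weekly and scored at 21 days, in triplicate.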

[2] = tested on: Mycobacterium tuberculosis; assay: Ability to inhibit partial growth (50+/-10%) against Mycobacterium tuberculosis H37Rv in Youman's medium; in short: as §1
[3] = tested on: Mycobacterium tuberculosis; assay: Ability to inhibit 100%growth against Mycobacterium tuberculosis H37Rv in Youman's medium with 10% bovine serum
In short: (§2)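 H37Rv from a 14-day Youman's culture was inoculated as a loopful floated on Youman's medium with 10% (v/v) freshly prepared bovine serum. The medium held a range of compound concentrations. Controls held medium or ethylene glycol. Tubes were sealed and held at 37 °C. Growth was compared with controls and scored at 21 days.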

[4] = tested on: Mycobacterium tuberculosis; assay: Ability to inhibit partial growth (50+/-10%) against Mycobacterium tuberculosis H37Rv in Youman's medium with 10% bovine serum; in short: as §2
[5] = tested on: Mycobacterium tuberculosis; assay: Ability to inhibit 100% growth against Mycobacterium tuberculosis strain no :14029
In short: (§3)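 Clinical isolates (INH-resistant nos. 22443 and 312; streptomycin-resistant no. 14029) were kept on Lowenstein-Jensen or Petrik's medium, then moved to Youman's medium. 14-day cultures were inoculated into tubes holding a range of compound concentrations in Youman's medium. Controls held medium, ethylene glycol, INH and streptomycin. Tubes were sealed with paraffin and held at 37 °C for 4 weeks. Growth was compared with controls weekly and scored at 28 days, in triplicate.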

[6] = tested on: Mycobacterium tuberculosis; assay: Ability to inhibit partial growth (50+/-10%) against Mycobacterium tuberculosis strain no: 14029 in Youman's medium; in short: as §3
[7] = tested on: Mycobacterium tuberculosis; assay: Ability to inhibit 100%growth against Mycobacterium tuberculosis strain no: 22443 in Youman's medium.; in short: as §3
[8] = tested on: Mycobacterium tuberculosis; assay: Ability to inhibit 100%growth against Mycobacterium tuberculosis strain no: 312 in Youman's medium.; in short: as §3
[9] = tested on: Mycobacterium tuberculosis; assay: Ability to inhibit partial growth (50+/-10%) against Mycobacterium tuberculosis strain no: 22443 in Youman's medium; in short: as §3
[10] = tested on: Mycobacterium tuberculosis; assay: Ability to inhibit partial growth (50+/-10%) against Mycobacterium tuberculosis strain no: 312 in Youman's medium; in short: as §3

SMILES	Concentration [1]	Concentration [2]	Concentration [3]	Concentration [4]	Concentration [5]	Concentration [6]	Concentration [7]	Concentration [8]	Concentration [9]	Concentration [10]
O=C(O)CNc1ccc2ccccc2c1	1000 µg/mL	100 µg/mL								
O=C(CNc1ccc2ccccc2c1)N/N=C/c1ccncc1	1 µg/mL	0.5 µg/mL	100 µg/mL	10 µg/mL						
CC(Nc1ccc2ccccc2c1)C(=O)NN (stereo unspecified)	1 µg/mL	0.5 µg/mL	50 µg/mL	10 µg/mL						
CN(CC(=O)N/N=C/c1ccncc1)c1ccc2ccccc2c1	10 µg/mL	1 µg/mL	100 µg/mL	10 µg/mL						
CN[C@@H]1[C@H](O[C@H]2[C@H](O[C@H]3[C@H](O)[C@@H](O)[C@H](N=C(N)N)[C@@H](O)[C@@H]3N=C(N)N)O[C@@H](C)[C@]2(O)C=O)O[C@@H](CO)[C@H](O)[C@H]1O					2500 µg/mL	1000 µg/mL				
CC(CC(=O)NN)Nc1ccc2ncccc2c1 (stereo unspecified)	100 µg/mL	50 µg/mL	150 µg/mL	100 µg/mL						
O=C(O)CNc1ccc2ncccc2c1	100 µg/mL	10 µg/mL	100 µg/mL	50 µg/mL						
COc1ccc2cc(NCC(=O)NN)ccc2c1	10 µg/mL	5 µg/mL	50 µg/mL	10 µg/mL						
NNC(=O)CNc1ccc2ccccc2c1	1 µg/mL	0.5 µg/mL	50 µg/mL	10 µg/mL						
CN(CC(=O)NN)c1ccc2ccccc2c1	10 µg/mL	2 µg/mL	50 µg/mL	10 µg/mL						
COc1ccc2cc(NC(C)C(=O)NN)ccc2c1 (stereo unspecified)	50 µg/mL	10 µg/mL	100 µg/mL	50 µg/mL						
CC(CC(=O)NN)Nc1ccc2ccccc2c1 (stereo unspecified)	10 µg/mL	5 µg/mL	100 µg/mL	50 µg/mL						
NNC(=O)CNc1ccc2ncccc2c1	100 µg/mL	25 µg/mL	100 µg/mL	50 µg/mL						
NNC(=O)c1ccncc1	1 µg/mL	0.1 µg/mL	1 µg/mL	0.5 µg/mL			150 µg/mL	100 µg/mL	100 µg/mL	50 µg/mL
